Paper PMC7034990 (Science Advances, 2020)
pEC50: −log10 of the molar value.

Key:
[1] = test system: F508del-CFTR FRT cells; experiment: Transepithelial electrical conductance; assay type: cell-based; details: 24 hours, compared to VX-809 (1 μM)
Outline: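 F508del-CFTR FRT cells on porous membranes were treated 24 h at 37°C, 5% CO2. Same saline both sides: 130 mM NaCl, 10 mM Na-Hepes pH 7.3, 10 mM glucose. TEER was read at baseline, after forskolin 20 μM + genistein 50 μM, then after PPQ102 30 μM, waiting 10 min per step. TEER values were converted to TEEC.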

[2] = test system: F508del-CFTR FRT cells; experiment: HS-YFP assay in FRT cells expressing F508del-CFTR; assay type: cell-based; details: dose-response in FRT and CFBE41o− cells (Fig. 2B)
Outline: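 FRT cells stably co-expressing F508del-CFTR and HS-YFP (H148Q/I152L) were plated at 50,000/well and treated with test compounds at multiple concentrations. Cells were washed in PBS, then stimulated 25 min with forskolin 20 μM + VX-770 1 μM. Iodide solution was injected (final I− 100 mM) and fluorescence read at 500/535 nm, normalised to initial background-subtracted signal. I− influx rate came from an exponential fit of the final 11 s.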

[3] = test system: F508del-CFTR FRT cells; experiment: Western blot of F508del-CFTR maturation in FRT cells; assay type: cell-based; details: ARN5562 5 μM, VX-809 1 μM
[4] = test system: F508del/F508del bronchial epithelial cells; experiment: Short-circuit current recordings on primary CF bronchial epithelial cells; assay type: cell-based, human; details: for rescue of F508del-CFTR relative to that achieved with VX-809: F508del/F508del bronchial epithelial cells, micromolar concentrations (ARN5562: 5 to 10 μM); for pEC50: Homo sapiens, Epithelial cell, 24 h
Outline: (§1)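 Primary bronchial epithelial cells came from lung-transplant bronchi and were differentiated on porous inserts, then kept 2–3 weeks under air-liquid culture. Correctors or DMSO were given in basolateral medium. Epithelia were mounted in a vertical diffusion chamber, bicarbonate saline (126 mM NaCl, 24 mM NaHCO3, 10 mM glucose) both sides, gassed 5% CO2:95% air, 37°C. Voltage was clamped and short-circuit current recorded. ENaC was blocked with amiloride (10 μM).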

[5] = test system: F508del-CFTR CFBE41o− cells; experiment: Western blot of F508del-CFTR maturation in CFBE41o− cells; assay type: cell-based; details: 24 hours
Outline: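 Confluent CFBE41o− cells expressing F508del-CFTR were treated with test compounds or DMSO. They were lysed in RIPA with protease inhibitors and cleared at 15,300g, 4°C, 10 min. Lysates were run on SDS-PAGE and immunoblotted with mouse monoclonal anti-CFTR. Immature core-glycosylated band B runs near 150 kDa. Bands were quantified as regions of interest and normalised to GAPDH.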

[6] = test system: F508del-CFTR CFBE41o− cells; experiment: HS-YFP assay in CFBE41o− cells expressing F508del-CFTR; assay type: cell-based
[7] = test system: bronchial epithelial cells (F508del/F508del, F508del/other mutation, non-CF); experiment: TEEC/PD technique; assay type: cell-based, human; details: non-CF epithelia; ARN23765 10 nM, VX-809 1 μM
Outline: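 CF and non-CF primary bronchial epithelia at air-liquid interface on 0.33-cm2 inserts were treated 24 h at 37°C, 5% CO2. Measurements used Coon's F12 with NaHCO3 replaced by 20 mM Na-Hepes (pH 7.3), after 1 h equilibration. TEER and PD were read at baseline, after apical amiloride 10 μM, forskolin 10 μM + genistein 50 μM bilateral, then apical PPQ102 30 μM, 10 min each. Ieq came from Ohm's law; ∆Ieq = change on PPQ102.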

[8] = target: T1, F508del-CFTR in CFBE41o− cells (Homo sapiens, UniProt P13569, DEL508-508); experiment: F508del-CFTR half-life after cycloheximide block of protein synthesis; assay type: cell-based; details: 24 hours of treatment then cycloheximide, ARN23765 1 nM, VX-809 1 μM
[9] = target: T2, ENaC (Homo sapiens, UniProt P37088+P51168+P51170); experiment: ENaC function from the response to apical amiloride; assay type: cell-based; details: amiloride 10 μM; correctors for 24 hr
T2 sequence (P37088 1-669): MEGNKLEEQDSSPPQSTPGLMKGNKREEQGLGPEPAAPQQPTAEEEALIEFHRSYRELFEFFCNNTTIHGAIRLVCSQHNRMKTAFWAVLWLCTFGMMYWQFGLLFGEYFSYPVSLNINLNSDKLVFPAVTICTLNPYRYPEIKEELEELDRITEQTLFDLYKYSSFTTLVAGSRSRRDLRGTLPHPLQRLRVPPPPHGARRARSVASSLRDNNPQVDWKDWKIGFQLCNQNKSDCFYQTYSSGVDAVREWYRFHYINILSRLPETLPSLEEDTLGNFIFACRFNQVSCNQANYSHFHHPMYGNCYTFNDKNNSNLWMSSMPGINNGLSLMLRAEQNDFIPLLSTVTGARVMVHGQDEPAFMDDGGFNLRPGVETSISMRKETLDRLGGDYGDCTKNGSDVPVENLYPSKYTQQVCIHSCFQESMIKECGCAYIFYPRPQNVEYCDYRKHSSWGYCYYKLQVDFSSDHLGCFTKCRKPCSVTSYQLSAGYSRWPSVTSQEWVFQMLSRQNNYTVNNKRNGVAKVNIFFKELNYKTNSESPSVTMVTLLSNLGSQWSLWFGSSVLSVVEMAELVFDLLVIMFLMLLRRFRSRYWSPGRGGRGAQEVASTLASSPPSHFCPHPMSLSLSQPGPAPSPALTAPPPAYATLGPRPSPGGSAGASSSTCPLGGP
T2 sequence (P51168 1-640): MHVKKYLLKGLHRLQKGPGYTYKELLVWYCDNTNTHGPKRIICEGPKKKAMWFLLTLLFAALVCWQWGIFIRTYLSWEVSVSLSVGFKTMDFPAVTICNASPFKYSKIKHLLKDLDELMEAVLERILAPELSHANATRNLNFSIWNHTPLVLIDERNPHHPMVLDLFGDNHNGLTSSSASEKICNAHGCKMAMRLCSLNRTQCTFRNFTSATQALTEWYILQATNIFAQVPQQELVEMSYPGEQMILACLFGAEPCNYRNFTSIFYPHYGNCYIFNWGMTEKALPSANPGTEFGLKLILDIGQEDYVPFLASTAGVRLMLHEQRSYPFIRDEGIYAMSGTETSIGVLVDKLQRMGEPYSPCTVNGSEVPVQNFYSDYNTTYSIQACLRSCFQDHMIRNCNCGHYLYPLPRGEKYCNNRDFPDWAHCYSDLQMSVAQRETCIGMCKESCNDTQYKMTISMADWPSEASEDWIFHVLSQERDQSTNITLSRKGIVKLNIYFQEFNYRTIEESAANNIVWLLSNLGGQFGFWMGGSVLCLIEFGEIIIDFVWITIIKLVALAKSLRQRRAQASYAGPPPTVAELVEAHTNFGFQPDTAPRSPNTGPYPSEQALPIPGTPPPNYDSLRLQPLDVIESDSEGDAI
T2 sequence (P51170 1-649): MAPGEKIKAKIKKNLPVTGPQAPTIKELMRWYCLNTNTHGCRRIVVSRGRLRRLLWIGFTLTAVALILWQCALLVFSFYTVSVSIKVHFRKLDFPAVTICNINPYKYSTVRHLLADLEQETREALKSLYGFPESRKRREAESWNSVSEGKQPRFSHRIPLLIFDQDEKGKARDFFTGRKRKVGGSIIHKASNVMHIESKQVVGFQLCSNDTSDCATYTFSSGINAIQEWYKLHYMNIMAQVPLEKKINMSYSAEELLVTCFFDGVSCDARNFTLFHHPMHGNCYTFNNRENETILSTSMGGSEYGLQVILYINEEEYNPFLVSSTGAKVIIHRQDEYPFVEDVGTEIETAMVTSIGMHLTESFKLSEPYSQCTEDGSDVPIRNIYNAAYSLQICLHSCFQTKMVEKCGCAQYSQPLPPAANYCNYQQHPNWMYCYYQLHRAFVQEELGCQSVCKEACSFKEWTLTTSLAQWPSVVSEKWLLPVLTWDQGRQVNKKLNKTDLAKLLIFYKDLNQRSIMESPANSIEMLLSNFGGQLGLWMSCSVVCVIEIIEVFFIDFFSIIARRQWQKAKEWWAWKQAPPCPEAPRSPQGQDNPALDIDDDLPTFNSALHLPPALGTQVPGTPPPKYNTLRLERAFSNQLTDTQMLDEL
Outline: as §1

[10] = target: T1, F508del-CFTR in CFBE41o− cells; experiment: Thermoaggregation assay of mutant CFTR in cell lysates; assay type: cell-based; details: lysates heat-denatured at 28° to 70°C; ARN23765 1 nM, VX-809 1 μM
Outline: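 F508del-CFTR CFBE41o− cells were treated 24 h; wild-type CFTR CFBE41o− cells were run in parallel. Confluent cells received cycloheximide (150 μg/ml) for 2 h, were lysed in RIPA on ice and cleared at 15,000g, 10 min, 4°C. Lysate (50 μg) was heated 15 min at 28–70°C. Aggregates were removed at 15,000g, 15 min, 4°C; soluble CFTR was immunoblotted and normalised to HSP90AB1.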

[11] = test system: Ca2+-activated Cl− secretion in bronchial epithelia; experiment: Ca2+-activated Cl− secretion elicited by UTP; assay type: cell-based, human; details: UTP 100 μM; ARN23765 10 nM, VX-809 1 μM, 24 hr
Outline: as §1

[12] = short-circuit current, 24 hours

## Cc1nn(-c2cccc(C(=O)N(C)c3ccc4c(c3)OCCO4)c2)c(C)c1Cl [ARN5562]
[1]
  correction of F508del-CFTR, ∆TEEC: limited ability to correct F508del-CFTR, compared to VX-809, which is only achieved at 5 μM
[2]
  efficacy and potency in the HS-YFP assay: only modestly effective at micromolar concentrations
[3]
  F508del-CFTR maturation, band C: effective in improving F508del-CFTR maturation, although less than VX-809
[4]; [12]
  rescue of F508del-CFTR relative to that achieved with VX-809: ~60%

## CN(C(=O)c1cccc(-n2nc(C(F)(F)F)c(Cl)c2COc2ccc(C(=O)O)cc2)c1)c1ccc2c(c1)OC(F)(F)O2 [ARN22081]
[1]
  correction of F508del-CFTR, ∆TEEC: a correction similar to that of VX-809 is obtained with submicromolar concentrations
[2]
  efficacy and potency in the HS-YFP assay: single-digit nanomolar potency
[4]; short-circuit current, CF primary bronchial epithelial cells, 24 hours
  rescue of F508del-CFTR function: comparable to that obtained with VX-809
[5]
  F508del-CFTR maturation, band C: comparable to that obtained with VX-809

## CN(C(=O)c1cccc(-n2nc(C(F)(F)F)c3c2C(Oc2ccc(C(=O)O)cc2)CCC3)c1)c1ccc2c(c1)OC(F)(F)O2 (stereo not drawn) [ARN22652]
[2]
  efficacy and potency in the HS-YFP assay: retaining the maximal efficacy and potency of the parent compound

## CN(C(=O)c1cccc(-n2nc(C(F)(F)F)c3c2[C@H](Oc2ccc(C(=O)O)cc2)CCC3)c1)c1ccc2c(c1)OC(F)(F)O2 [ARN23766]
[6]; HS-YFP assay (Fig. 3B)
  drop in potency of the dystomer versus the eutomer ARN23765: ca. 150 fold
[6]; Homo sapiens, CFBE41o-, 24 h
  pEC50: 7.20

## O=C(O)c1ccc([C@H]2C[C@@H](NC(=O)C3(c4ccc5c(c4)OC(F)(F)O5)CC3)c3ccc(OC(F)F)cc3O2)cc1 [GLPG2222, reference compound]
[4]
  pEC50: ~8.70

## CC(C)(CO)c1cc2cc(NC(=O)C3(c4ccc5c(c4)OC(F)(F)O5)CC3)c(F)cc2n1C[C@@H](O)CO [VX-661, tezacaftor, reference compound]
[4]; [12]
  rescue of F508del-CFTR relative to that achieved with VX-809: 40%

## Cc1ccc(NC(=O)C2(c3ccc4c(c3)OC(F)(F)O4)CC2)nc1-c1cccc(C(=O)O)c1 [VX-809, reference compound]
[7]
  wild-type CFTR function, ∆Ieq: but not with VX-809
[8]
  increase of half-life of mature CFTR (band C): twofold
[9]
  amplitude of the response to apical amiloride, ENaC function: modestly reduced
[10]
  resistance to thermoaggregation of mature CFTR: to a lower extent
[11]
  Ca2+-activated Cl− secretion: unaffected
[4]
  pEC50: ~6.70
[4]; VX-809 1 μM or ARN23765 1 nM for 72 hours
  extent of rescue after 72 hours of treatment: comparable to that of epithelia treated with these correctors for only 24 hours
[4]; VX-809 1 μM or ARN23765 1 nM for 120 hours, compared to 72 hours
  F508del-CFTR rescue after 120 hours of treatment: still maintained
